Assay results published in ChEMBL document CHEMBL4732196, “Structural optimization towards promising β-methyl-4-acrylamido quinoline derivatives as PI3K/mTOR dual inhibitors for anti-cancer therapy: The in vitro and in vivo biological evaluation” (Eur J Med Chem, 2021).
Active and inactive are the calls of the source. The rule behind the calls is not given here.

Assays:
[1] = target: Mitotic checkpoint serine/threonine-protein kinase BUB1 (Homo sapiens) (UniProt O43683); experiment: Inhibition of human partial length BUB1 (Q724 to K1085 residues) expressed in bacterial system assessed as residual activity at 10 uM by kinome scan method relative to control
Outline: (§1)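 KINOMEscan binding assay, test compound at 10 μM against a 52-kinase panel. % Ctrl = (compound signal − positive control signal)/(negative control signal − positive control signal) × 100, with DMSO as negative control (100%) and a positive control (0%).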

[2] = target: Cyclin-dependent kinase 11B (Homo sapiens) (UniProt P21127); experiment: Inhibition of human partial length CDC2L1 (P353 to G692 residues) expressed in bacterial system assessed as residual activity at 10 uM by kinome scan method relative to control; outline: as §1
[3] = tested on: PC-3; experiment: Growth inhibition of human PC3 cells after 72 hrs by sulforhodamine B assay; assay type: functional
[4] = target: 1-phosphatidylinositol 3-phosphate 5-kinase (Homo sapiens) (UniProt Q9Y2I7); experiment: Inhibition of human partial length PIKFYVE (F1512 to C2098 residues) expressed in mammalian expression system assessed as residual activity at 10 uM by kinome scan method relative to control
Outline: (§2)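 KINOMEscan competitive binding screen at 10 μM test compound against a 52-kinase panel. Output is % Ctrl = (test signal − positive control signal)/(negative control signal − positive control signal) × 100. DMSO is the negative control (100%) and the positive control is set to 0%.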

[5] = Cmax in Sprague-Dawley rat at 5 mg/kg, po; assay type: ADME, organism-based; parameters: route oral, dose 5 mg/kg; conditions: in vivo
Outline: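 Male Sprague-Dawley rats (n = 3) given a single oral gavage of 5 mg/kg as a homogeneous opaque suspension in 0.5% methylcellulose; plasma concentration-time curves used to derive mean PK parameters.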

[6] = target: Tyrosine-protein kinase receptor Tie-1 (Homo sapiens) (UniProt P35590); experiment: Inhibition of human partial length TIE1 (T819 to A1138 residues) expressed in bacterial expression system assessed as residual activity at 10 uM by kinome scan method relative to control; outline: as §2
[7] = target: Mitogen-activated protein kinase kinase kinase 15 (Homo sapiens) (UniProt Q6ZN16); experiment: Inhibition of human partial length MAP3K15 (T625 to L932 residues) expressed in bacterial expression system assessed as residual activity at 10 uM by kinome scan method relative to control; outline: as §1
[8] = target: Phosphatidylinositol 4-phosphate 5-kinase type-1 alpha (Homo sapiens) (UniProt Q99755); experiment: Inhibition of human full length PIP5K1A (M1 to H562 residues) expressed in bacterial expression system assessed as residual activity at 10 uM by kinome scan method relative to control; outline: as §1
[9] = target: Serine/threonine-protein kinase PRP4 homolog (Homo sapiens) (UniProt Q13523); experiment: Inhibition of human partial length PRP4 (D657 to I1007 residues) expressed in bacterial expression system assessed as residual activity at 10 uM by kinome scan method relative to control; outline: as §2
[10] = target: Phosphatidylinositol 4,5-bisphosphate 3-kinase catalytic subunit gamma isoform (Homo sapiens, UniProt P48736); experiment: Inhibition of recombinant human full-length His-tagged PI3Kgamma expressed in baculovirus expression system using PIP2 as substrate measured after 1 hr by ADP-glo assay
[11] = Toxicity in ICR nude mouse xenografted with U87MG cells assessed as reduction in body weight at 30 to 60 mg/kg, po every other day for 24 days; assay type: organism-based; conditions: in vivo, 576 h, dose 30-60 mg/kg, time 24 day
Outline: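 Male ICR nude mice were implanted subcutaneously with 5 × 10^6 U87MG cells. When tumors reached about 200 mm³, mice were randomized and given 30 or 60 mg/kg by oral gavage every other day for 24 days. Body weight and tumor volume (length × width² × 0.5) were recorded every 4 days, with a vehicle-treated group as comparator.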

[12] = target: T1, Serine/threonine-protein kinase mTOR (Homo sapiens, UniProt P42345); experiment: Inhibition of mTOR in human U87MG cells assessed as suppression of phosphorylation of S6 ribosomal at 25 nM after 3 hrs by Western blot analysis; conditions: U87
[13] = target: Phosphatidylinositol 4,5-bisphosphate 3-kinase catalytic subunit delta isoform (Homo sapiens, UniProt O00329); experiment: Inhibition of PI3Kdelta (unknown origin) using PIP2 as substrate measured after 1 hr by ADP-glo assay
[14] = target: T1, Serine/threonine-protein kinase mTOR; experiment: Inhibition of mTOR in human U87MG cells assessed as suppression of phosphorylation of S6 ribosomal at Ser235/236 residues at 25 nM after 3 hrs by Western blot analysis; assay type: cell-based; conditions: U87
Outline: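 U87MG cells were seeded at 1×10^6 per well and held overnight at 37 °C, 5% CO2. They were then exposed to a range of inhibitor concentrations for 3 h at 37 °C. Phospho-Akt (Ser473, Thr308), phospho-S6 (Ser235/236) and phospho-4E-BP1 (Thr37/46) were measured by Western blot with GAPDH as loading control. Bands were quantified as mean ± SD of 3 biological replicates against untreated cells.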

[15] = target: T1, Serine/threonine-protein kinase mTOR; experiment: Inhibition of recombinant human N-terminal FLAG-tagged mTOR (1362 to end amino acids) using ULight-4E-BP1 as substrate incubated for 1 hr by LANCE Ultra assay
[16] = target: AP2-associated protein kinase 1 (Homo sapiens) (UniProt Q2M2I8); experiment: Inhibition of human partial length AAK1 (G25 to L333 residues) expressed in bacterial system assessed as residual activity at 10 uM by kinome scan method relative to control; outline: as §1
[17] = MRT(0 to t) in Sprague-Dawley rat at 5 mg/kg, po; assay type: ADME, organism-based; conditions: in vivo
Outline: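 Male Sprague-Dawley rats (n = 3) received a single 5 mg/kg oral gavage dose formulated as a suspension in 0.5% methylcellulose. Plasma concentration-time curves were recorded and mean PK parameters derived.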

[18] = target: Phosphatidylinositol 4,5-bisphosphate 3-kinase catalytic subunit alpha isoform (Homo sapiens, UniProt P42336); experiment: Inhibition of human partial length PIK3CA (R108 to N1068 residues) expressed in mammalian expression system assessed as residual activity at 10 uM by kinome scan method relative to control; outline: as §2
[19] = target: Cyclin-dependent kinase 8 (Homo sapiens) (UniProt P49336); experiment: Inhibition of human partial length CDK8 (M1 to T360 residues) expressed in bacterial system assessed as residual activity at 10 uM by kinome scan method relative to control; outline: as §1
[20] = target: Dual specificity mitogen-activated protein kinase kinase 7 (Homo sapiens) (UniProt O14733); experiment: Inhibition of human full length MKK7 (M1 to R419 residues) expressed in mammalian expression system assessed as residual activity at 10 uM by kinome scan method relative to control; outline: as §1
[21] = target: Microtubule-associated serine/threonine-protein kinase 1 (Homo sapiens) (UniProt Q9Y2H9); experiment: Inhibition of human partial length MAST1 (S346 to V730 residues) expressed in bacterial expression system assessed as residual activity at 10 uM by kinome scan method relative to control; outline: as §1
[22] = target: Ephrin type-B receptor 6 (Homo sapiens) (UniProt O15197); experiment: Inhibition of human partial length EPHB6 (Q634 to P948 residues) expressed in mammalian expression system assessed as residual activity at 10 uM by kinome scan method relative to control; outline: as §1

Sequence of Serine/threonine-protein kinase PRP4 homolog (Homo sapiens) (Q13523 whole entry, the tested form may be a part, canonical isoform): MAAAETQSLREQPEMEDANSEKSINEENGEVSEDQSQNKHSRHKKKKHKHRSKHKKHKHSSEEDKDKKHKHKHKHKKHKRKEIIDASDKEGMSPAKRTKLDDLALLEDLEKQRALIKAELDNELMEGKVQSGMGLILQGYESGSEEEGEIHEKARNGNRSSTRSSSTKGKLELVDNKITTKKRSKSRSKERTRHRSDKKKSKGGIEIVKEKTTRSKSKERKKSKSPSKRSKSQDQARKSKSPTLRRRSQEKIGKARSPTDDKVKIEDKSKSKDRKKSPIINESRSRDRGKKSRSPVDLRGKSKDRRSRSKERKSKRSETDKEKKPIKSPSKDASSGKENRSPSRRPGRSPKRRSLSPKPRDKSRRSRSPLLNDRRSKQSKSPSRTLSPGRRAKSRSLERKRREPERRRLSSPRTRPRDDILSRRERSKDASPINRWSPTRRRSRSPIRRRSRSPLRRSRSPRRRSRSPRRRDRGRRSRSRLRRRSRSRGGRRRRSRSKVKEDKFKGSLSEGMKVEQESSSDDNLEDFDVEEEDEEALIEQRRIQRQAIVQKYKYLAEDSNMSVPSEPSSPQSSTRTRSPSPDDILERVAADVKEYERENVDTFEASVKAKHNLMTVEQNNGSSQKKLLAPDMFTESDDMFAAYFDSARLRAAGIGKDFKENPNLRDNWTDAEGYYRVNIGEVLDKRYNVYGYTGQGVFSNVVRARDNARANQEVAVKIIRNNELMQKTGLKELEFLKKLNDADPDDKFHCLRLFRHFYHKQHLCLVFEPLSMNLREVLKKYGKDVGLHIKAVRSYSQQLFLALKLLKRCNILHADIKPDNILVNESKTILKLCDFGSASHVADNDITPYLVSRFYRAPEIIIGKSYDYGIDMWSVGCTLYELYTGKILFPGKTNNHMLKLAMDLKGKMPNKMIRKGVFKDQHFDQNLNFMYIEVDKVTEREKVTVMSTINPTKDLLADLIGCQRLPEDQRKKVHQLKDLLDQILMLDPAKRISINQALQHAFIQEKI
Sequence of Cyclin-dependent kinase 8 (Homo sapiens) (P49336 whole entry, the tested form may be a part): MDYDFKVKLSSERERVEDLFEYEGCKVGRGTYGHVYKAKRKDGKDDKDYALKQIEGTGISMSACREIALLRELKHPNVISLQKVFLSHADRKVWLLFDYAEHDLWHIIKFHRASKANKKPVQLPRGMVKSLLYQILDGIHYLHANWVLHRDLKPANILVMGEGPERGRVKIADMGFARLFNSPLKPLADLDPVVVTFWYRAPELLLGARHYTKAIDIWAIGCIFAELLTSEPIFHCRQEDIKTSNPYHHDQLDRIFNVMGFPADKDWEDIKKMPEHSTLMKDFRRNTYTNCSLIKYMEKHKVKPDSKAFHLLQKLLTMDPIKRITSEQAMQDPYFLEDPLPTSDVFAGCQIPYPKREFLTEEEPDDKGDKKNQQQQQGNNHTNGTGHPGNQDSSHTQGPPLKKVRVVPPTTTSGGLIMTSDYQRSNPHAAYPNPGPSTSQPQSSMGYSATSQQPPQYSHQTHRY
Sequence of Phosphatidylinositol 4-phosphate 5-kinase type-1 alpha (Homo sapiens) (Q99755 whole entry, the tested form may be a part): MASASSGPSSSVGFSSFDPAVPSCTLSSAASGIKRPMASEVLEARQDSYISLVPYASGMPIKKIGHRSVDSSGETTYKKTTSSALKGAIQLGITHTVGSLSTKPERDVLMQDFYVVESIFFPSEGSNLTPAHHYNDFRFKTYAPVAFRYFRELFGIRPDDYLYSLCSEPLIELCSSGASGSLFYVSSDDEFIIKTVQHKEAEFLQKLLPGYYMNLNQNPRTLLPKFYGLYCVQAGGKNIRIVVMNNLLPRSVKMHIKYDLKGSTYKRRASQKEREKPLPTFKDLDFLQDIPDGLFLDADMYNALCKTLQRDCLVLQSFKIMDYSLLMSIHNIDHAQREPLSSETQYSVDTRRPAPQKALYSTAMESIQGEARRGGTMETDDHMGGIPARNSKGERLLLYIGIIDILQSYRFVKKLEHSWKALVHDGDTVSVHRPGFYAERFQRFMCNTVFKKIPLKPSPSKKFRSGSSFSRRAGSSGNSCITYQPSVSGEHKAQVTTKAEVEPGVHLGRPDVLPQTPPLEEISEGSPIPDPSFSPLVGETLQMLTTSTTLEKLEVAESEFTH
Sequence of Microtubule-associated serine/threonine-protein kinase 1 (Homo sapiens) (Q9Y2H9 whole entry, looked up, the tested form may be a part): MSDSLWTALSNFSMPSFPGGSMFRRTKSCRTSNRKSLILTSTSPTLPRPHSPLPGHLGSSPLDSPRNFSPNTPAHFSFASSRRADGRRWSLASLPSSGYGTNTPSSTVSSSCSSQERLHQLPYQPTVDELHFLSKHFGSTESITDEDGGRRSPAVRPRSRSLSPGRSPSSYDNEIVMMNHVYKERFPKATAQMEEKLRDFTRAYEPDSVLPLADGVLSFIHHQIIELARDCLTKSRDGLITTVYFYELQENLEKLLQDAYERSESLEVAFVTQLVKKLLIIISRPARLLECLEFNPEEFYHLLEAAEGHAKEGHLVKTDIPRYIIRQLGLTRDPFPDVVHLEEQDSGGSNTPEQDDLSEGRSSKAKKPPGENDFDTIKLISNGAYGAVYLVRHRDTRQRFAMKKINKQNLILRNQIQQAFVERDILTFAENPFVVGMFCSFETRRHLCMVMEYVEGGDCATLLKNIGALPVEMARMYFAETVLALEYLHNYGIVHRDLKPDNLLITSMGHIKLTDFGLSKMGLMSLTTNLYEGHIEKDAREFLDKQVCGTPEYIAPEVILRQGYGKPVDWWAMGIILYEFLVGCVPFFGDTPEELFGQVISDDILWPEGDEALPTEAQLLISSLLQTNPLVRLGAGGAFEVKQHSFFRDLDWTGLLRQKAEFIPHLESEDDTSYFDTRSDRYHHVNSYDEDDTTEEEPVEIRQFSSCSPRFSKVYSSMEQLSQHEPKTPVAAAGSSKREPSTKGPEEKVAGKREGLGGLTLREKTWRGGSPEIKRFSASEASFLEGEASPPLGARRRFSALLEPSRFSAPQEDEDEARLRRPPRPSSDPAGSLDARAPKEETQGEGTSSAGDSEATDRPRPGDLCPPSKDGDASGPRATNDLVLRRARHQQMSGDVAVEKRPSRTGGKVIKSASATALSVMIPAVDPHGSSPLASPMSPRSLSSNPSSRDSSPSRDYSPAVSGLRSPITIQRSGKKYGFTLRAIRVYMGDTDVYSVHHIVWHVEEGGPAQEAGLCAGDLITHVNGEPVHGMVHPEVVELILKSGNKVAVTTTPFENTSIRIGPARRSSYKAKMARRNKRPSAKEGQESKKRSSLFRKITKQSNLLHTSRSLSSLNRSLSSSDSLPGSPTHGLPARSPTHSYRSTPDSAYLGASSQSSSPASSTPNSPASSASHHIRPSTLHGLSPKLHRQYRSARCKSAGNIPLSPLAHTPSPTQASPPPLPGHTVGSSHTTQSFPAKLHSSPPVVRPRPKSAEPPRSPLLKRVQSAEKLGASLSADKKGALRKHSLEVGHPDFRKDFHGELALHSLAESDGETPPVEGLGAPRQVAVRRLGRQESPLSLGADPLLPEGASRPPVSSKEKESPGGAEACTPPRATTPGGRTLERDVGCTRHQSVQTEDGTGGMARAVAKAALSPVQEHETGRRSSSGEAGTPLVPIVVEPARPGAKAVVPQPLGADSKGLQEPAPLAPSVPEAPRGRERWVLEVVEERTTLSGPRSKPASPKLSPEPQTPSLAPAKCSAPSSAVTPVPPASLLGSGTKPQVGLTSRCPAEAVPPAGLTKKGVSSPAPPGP
Sequence of Phosphatidylinositol 4,5-bisphosphate 3-kinase catalytic subunit alpha isoform (P42336 whole entry, the tested form may be a part, canonical isoform): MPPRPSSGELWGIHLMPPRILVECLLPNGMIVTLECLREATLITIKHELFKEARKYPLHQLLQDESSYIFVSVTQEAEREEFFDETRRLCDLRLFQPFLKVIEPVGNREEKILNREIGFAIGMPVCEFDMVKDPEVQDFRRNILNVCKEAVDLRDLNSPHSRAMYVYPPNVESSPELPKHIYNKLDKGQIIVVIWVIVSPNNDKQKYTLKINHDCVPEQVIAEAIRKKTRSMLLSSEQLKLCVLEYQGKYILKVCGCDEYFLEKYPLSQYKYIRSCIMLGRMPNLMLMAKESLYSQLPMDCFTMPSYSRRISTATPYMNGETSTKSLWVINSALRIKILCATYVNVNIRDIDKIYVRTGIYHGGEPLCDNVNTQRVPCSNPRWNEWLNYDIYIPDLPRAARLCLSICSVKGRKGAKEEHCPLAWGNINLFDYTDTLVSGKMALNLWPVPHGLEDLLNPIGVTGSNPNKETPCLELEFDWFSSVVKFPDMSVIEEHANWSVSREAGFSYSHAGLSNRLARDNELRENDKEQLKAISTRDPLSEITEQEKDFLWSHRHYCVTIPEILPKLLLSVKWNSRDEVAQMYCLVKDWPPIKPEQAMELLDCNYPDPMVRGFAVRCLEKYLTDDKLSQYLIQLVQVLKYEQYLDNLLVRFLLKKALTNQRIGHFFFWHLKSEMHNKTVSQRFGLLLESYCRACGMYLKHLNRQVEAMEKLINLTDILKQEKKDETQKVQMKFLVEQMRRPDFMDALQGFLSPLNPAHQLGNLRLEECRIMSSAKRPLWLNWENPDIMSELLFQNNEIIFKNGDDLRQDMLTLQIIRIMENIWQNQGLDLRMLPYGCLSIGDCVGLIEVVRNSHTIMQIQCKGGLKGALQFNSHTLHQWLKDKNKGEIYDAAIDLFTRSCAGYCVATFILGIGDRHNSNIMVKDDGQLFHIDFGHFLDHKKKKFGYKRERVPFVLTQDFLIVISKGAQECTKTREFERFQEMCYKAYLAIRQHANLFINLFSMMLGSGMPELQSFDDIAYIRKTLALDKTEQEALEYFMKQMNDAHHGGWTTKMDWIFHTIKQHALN
Sequence of Dual specificity mitogen-activated protein kinase kinase 7 (Homo sapiens) (O14733 whole entry, the tested form may be a part): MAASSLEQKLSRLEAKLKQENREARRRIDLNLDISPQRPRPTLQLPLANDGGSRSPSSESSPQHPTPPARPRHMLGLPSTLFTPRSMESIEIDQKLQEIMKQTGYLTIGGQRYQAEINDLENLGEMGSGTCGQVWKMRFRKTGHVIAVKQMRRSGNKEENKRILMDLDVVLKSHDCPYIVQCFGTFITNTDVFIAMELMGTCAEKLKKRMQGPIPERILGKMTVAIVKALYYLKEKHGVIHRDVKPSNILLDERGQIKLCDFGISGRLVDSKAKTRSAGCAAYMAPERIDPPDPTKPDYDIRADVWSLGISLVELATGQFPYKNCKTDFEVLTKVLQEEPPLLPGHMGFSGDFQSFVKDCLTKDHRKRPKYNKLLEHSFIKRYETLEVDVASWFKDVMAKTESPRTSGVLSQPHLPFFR

- Activity [1]: 91%
- Activity [2]: 93%
- GI50 [3]: 360 nM
- Activity [4]: 1.9%
- Cmax [5]: 0.903 µg/mL
- Activity [6]: 71%
- Activity [7]: 45%
- Activity [8]: 45%
- Activity [9]: 100%
- IC50 [10]: 1.3 nM
- inhibition [12]: Active
- IC50 [13]: 1.3 nM
- inhibition [14]: Active
- IC50 [15]: 5 nM
- Activity [16]: 44%
- MRT last [17]: 1.9 h
- Activity [18]: 0%
- Activity [19]: 96%
- Activity [20]: 73%
- Activity [21]: 58%
- Activity [22]: 11%
Structure (SMILES): COc1ncc(-c2ccc3nccc(/C(C)=C/C(=O)N4CCN(C)CC4)c3c2)cc1NS(=O)(=O)c1ccc(F)cc1F
- Activity [11]: Non-Toxic
